Tests used:
[1] = Cytotoxicity against human Raji cells assessed as cell viability at 1000 molar ratio after 48 hrs by trypan blue staining method; type: cell-based; conditions: read-out: Activity
In short: (§1)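 Raji cells (EBV genome-carrying, Burkitt's lymphoma) grown in RPMI-1640 with 10% FBS; incubated 48 h at 37 °C with 4 mM n-butyric acid, 32 pM TPA and test compound in DMSO at stated compound/TPA molar ratio; viability determined by Trypan blue staining.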

Raji [2] = assay: Inhibition of TPA-induced EBV-early antigen activation in human Raji cells assessed as EA induction at 100 molar ratio after 48 hrs relative to TPA; type: cell-based; design: scale not given: the % may be the effect or the level left; conditions: human gammaherpesvirus 4
In short: (§2)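 Raji cells (virus non-producer, spontaneous EA activation <0.1%) incubated 48 h at 37 °C with 4 mM n-butyric acid plus 32 pM TPA and compound in DMSO; smears stained by indirect immunofluorescence with NPC patient EBV-EA-positive serum, ≥500 cells counted; EA-positive cells expressed relative to butyrate+TPA control (100%); triplicates; IC50 as mol ratio to 32 pmol TPA.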

[3] = Cytotoxicity against human Raji cells assessed as cell viability at 10 molar ratio after 48 hrs by trypan blue staining method; type: cell-based; conditions: read-out: Activity; in short: as §1
Raji [4] = assay: Inhibition of TPA-induced EBV-early antigen activation in human Raji cells assessed as EA induction at 1000 molar ratio after 48 hrs relative to TPA; type: cell-based; design: scale not given: the % may be the effect or the level left; conditions: human gammaherpesvirus 4; in short: as §2
[5] = Inhibition of TPA-induced EBV-early antigen activation in human Raji cells assessed as EA induction after 48 hrs relative to TPA; type: cell-based, human gammaherpesvirus 4; in short: as §2
[6] = Cytotoxicity against human Raji cells assessed as cell viability at 100 molar ratio after 48 hrs by trypan blue staining method; type: cell-based; conditions: read-out: Activity; in short: as §1
Raji [7] = assay: Inhibition of TPA-induced EBV-early antigen activation in human Raji cells assessed as EA induction at 500 molar ratio after 48 hrs relative to TPA; type: cell-based; design: scale not given: the % may be the effect or the level left; conditions: human gammaherpesvirus 4; in short: as §2
Raji [8] = assay: Inhibition of TPA-induced EBV-early antigen activation in human Raji cells assessed as EA induction at 10 molar ratio after 48 hrs relative to TPA; type: cell-based; design: scale not given: the % may be the effect or the level left; conditions: human gammaherpesvirus 4; in short: as §2
[9] = Cytotoxicity against human Raji cells assessed as cell viability at 500 molar ratio after 48 hrs by trypan blue staining method; type: cell-based; conditions: read-out: Activity; in short: as §1

Structure (SMILES)	viability at 48 h, 1000 molar ratio [1]	Activity (Raji [2])	viability at 48 h, 10 molar ratio [3]	Activity (Raji [4])	IC50 [5]	viability at 48 h, 100 molar ratio [6]	Activity (Raji [7])	Activity (Raji [8])	viability at 48 h, 500 molar ratio [9]
C=C(C)[C@@H]1CC[C@]2(C(=O)O)CC[C@]3(C)[C@H](CC[C@@H]4[C@@]5(C)C[C@H](O)C(C)(C)[C@@H]5CC[C@]43C)[C@@H]12	60%	79%	> 80%	14.2%	475 molar ratio	> 80%	39.2%	100%	> 80%
C=C(C)[C@@H]1CC[C@]2(C(=O)O)CC[C@]3(C)[C@H](CC[C@@H]4[C@@]5(C)[C@@H](C(=O)O)[C@H](O)C(C)(C)[C@@H]5CC[C@]43C)[C@@H]12 [CEANOTHIC ACID]	60%	72.1%	> 80%	8.5%	400 molar ratio	> 80%	35.7%	100%	> 80%
